Measurements reported in ChEMBL document CHEMBL4433221, “Novel Sustainable-by-Design HDAC Inhibitors for the Treatment of Alzheimer's Disease” (ACS Med Chem Lett, 2019).
pIC50: −log10 of the molar value. Activity calls are given as the source filed them. The calls are words filed in the database; no cut-off is given here.

Assays:
Histone deacetylase 1 [1] = target: T1, Histone deacetylase 1 (Homo sapiens, UniProt Q13547); assay: Inhibition of human recombinant HDAC1 using ZMAL (Z-(Ac)Lys-AMC fluorogenic substrate incubated for 90 mins by fluorescence method
Histone deacetylase 1 [2] = target: T1, Histone deacetylase 1; assay: Inhibition of human recombinant HDAC1 using fluorogenic peptide p53 residues 379-382 (RHKK(Ac)AMC) as residues at 10 uM by fluorescence method
How it was run: (§1)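 Selectivity profile across HDAC isoforms 1–11 at a single concentration of 10 μM, run in duplicate.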

[3] = target: Histone deacetylase 2 (Homo sapiens) (UniProt Q92769); assay: Inhibition of human recombinant HDAC2 using fluorogenic peptide p53 residues 379-382 (RHKK(Ac)AMC) as residues at 10 uM mins by fluorescence method; how it was run: as §1
[4] = target: Histone deacetylase 5 (Homo sapiens) (UniProt Q9UQL6); assay: Inhibition of human recombinant HDAC5 using fluorogenic trifluoroacetyl lysine as substrate at 10 uM by fluorescence method; how it was run: as §1
[5] = target: T2, Histone deacetylase 7 (Homo sapiens) (UniProt Q8WUI4); assay: Inhibition of human recombinant HDAC7 using fluorogenic trifluoroacetyl lysine as substrate at 10 uM by fluorescence method; how it was run: as §1
T2 sequence (whole entry): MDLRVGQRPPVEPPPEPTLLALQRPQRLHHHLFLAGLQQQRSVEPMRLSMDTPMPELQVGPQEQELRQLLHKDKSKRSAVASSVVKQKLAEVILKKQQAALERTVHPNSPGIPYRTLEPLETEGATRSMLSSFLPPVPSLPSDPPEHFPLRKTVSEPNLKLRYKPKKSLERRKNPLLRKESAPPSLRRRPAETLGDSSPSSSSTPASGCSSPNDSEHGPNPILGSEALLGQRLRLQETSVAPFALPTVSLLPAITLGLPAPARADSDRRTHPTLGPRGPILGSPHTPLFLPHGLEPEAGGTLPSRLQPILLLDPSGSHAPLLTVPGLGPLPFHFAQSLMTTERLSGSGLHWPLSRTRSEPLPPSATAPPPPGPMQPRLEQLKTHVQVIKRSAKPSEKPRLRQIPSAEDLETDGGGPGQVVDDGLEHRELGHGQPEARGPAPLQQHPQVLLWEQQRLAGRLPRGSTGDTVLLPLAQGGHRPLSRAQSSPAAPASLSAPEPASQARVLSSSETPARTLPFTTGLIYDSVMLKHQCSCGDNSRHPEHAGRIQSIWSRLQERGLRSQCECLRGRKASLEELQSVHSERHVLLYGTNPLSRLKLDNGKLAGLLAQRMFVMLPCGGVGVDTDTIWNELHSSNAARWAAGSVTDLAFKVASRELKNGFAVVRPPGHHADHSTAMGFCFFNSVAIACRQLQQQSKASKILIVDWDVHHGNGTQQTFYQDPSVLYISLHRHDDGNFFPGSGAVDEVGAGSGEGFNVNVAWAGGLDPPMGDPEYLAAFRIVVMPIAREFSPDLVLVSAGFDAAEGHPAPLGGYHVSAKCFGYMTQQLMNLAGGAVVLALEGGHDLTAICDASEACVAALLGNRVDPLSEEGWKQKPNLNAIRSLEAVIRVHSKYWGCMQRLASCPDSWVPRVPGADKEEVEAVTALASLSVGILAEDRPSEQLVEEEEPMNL

[6] = target: Histone deacetylase 9 (Homo sapiens) (UniProt Q9UKV0); assay: Inhibition of human recombinant HDAC9 using fluorogenic trifluoroacetyl lysine as substrate at 10 uM by fluorescence method; how it was run: as §1
[7] = target: T3, Polyamine deacetylase HDAC10 (Homo sapiens) (UniProt Q969S8); assay: Inhibition of human recombinant HDAC10 using fluorogenic peptide p53 residues 379-382 (RHKK(Ac)AMC) as residues at 10 uM by fluorescence method; how it was run: as §1
T3 sequence (whole entry): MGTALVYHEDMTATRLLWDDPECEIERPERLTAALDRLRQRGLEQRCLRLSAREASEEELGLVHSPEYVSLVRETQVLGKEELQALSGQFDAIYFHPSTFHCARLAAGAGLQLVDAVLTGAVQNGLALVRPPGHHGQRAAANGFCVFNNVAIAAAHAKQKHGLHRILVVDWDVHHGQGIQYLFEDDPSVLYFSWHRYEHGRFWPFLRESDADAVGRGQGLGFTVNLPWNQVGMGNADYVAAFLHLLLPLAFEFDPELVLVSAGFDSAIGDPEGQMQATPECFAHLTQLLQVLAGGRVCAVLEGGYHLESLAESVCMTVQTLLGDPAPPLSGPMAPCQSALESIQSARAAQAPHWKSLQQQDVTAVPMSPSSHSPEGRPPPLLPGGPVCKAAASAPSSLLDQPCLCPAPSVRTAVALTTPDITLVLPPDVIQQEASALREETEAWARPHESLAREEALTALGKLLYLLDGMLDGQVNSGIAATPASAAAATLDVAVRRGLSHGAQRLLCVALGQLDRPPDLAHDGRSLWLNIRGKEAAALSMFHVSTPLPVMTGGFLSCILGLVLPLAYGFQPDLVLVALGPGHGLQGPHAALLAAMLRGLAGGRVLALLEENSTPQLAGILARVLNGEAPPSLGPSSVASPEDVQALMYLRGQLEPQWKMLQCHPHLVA

[8] = Permeability of the compound at pH 7.4 PBS buffer at 100 uM measured upto 6 hrs by PAMPA-BBB assay

T1 sequence (Q13547 whole entry, the tested form may be a part): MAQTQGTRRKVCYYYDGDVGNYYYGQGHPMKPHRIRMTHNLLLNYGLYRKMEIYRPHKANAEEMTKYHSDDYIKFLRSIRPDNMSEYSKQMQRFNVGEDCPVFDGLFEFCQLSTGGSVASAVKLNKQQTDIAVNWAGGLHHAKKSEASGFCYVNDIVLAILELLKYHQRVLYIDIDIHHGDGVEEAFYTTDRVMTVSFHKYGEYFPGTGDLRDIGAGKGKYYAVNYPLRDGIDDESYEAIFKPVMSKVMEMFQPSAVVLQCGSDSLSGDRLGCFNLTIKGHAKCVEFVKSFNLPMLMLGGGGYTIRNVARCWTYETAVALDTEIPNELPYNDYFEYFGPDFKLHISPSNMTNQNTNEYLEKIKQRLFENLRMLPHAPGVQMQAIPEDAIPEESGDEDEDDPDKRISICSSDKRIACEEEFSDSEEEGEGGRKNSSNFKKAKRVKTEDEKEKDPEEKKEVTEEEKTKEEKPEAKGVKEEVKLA
Histone deacetylase 2 (Homo sapiens), sequence (Q92769 whole entry, the tested form may be a part): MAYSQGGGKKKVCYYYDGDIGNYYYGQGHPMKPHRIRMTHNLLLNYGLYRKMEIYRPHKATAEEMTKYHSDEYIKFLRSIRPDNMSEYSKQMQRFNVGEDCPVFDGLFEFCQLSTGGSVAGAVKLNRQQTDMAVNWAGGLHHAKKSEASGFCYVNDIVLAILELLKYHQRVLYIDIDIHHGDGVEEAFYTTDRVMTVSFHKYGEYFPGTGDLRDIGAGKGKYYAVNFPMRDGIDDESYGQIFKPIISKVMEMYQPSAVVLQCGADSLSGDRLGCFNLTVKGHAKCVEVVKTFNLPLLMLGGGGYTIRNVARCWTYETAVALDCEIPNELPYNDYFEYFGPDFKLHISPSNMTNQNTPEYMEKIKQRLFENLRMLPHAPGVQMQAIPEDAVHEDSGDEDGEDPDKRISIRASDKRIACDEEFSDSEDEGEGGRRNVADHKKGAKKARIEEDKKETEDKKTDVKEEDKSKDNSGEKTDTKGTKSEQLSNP
Histone deacetylase 5 (Homo sapiens), sequence (Q9UQL6 whole entry): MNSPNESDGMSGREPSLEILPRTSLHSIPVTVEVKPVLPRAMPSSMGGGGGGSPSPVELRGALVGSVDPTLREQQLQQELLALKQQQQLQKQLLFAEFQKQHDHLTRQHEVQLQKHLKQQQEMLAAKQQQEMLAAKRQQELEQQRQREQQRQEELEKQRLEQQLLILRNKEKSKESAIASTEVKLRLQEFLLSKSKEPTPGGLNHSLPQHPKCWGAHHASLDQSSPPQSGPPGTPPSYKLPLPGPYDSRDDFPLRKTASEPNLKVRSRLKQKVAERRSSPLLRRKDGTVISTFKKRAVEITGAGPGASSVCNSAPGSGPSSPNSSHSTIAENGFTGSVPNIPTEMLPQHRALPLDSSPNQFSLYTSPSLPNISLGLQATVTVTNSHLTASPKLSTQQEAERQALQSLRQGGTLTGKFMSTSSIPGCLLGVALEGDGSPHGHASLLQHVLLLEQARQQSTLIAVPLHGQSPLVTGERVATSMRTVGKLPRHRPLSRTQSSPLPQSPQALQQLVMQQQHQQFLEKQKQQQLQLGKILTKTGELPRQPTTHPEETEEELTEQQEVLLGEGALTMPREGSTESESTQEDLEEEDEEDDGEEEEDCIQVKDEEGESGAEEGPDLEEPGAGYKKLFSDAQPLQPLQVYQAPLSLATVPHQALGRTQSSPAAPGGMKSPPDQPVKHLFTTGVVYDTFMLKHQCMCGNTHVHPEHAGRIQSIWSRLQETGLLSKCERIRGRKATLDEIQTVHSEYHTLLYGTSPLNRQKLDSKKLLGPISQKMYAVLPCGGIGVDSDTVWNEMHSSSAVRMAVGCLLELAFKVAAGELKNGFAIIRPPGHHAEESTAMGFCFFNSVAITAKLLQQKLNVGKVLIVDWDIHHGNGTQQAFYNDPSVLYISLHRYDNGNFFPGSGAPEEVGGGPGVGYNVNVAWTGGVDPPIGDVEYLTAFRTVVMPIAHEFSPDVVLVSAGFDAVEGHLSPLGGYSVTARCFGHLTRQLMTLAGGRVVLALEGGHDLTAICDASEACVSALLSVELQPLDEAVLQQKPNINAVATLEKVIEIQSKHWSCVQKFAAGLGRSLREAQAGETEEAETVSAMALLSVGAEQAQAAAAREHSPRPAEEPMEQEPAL
Histone deacetylase 9 (Homo sapiens), sequence (Q9UKV0 whole entry, the tested form may be a part): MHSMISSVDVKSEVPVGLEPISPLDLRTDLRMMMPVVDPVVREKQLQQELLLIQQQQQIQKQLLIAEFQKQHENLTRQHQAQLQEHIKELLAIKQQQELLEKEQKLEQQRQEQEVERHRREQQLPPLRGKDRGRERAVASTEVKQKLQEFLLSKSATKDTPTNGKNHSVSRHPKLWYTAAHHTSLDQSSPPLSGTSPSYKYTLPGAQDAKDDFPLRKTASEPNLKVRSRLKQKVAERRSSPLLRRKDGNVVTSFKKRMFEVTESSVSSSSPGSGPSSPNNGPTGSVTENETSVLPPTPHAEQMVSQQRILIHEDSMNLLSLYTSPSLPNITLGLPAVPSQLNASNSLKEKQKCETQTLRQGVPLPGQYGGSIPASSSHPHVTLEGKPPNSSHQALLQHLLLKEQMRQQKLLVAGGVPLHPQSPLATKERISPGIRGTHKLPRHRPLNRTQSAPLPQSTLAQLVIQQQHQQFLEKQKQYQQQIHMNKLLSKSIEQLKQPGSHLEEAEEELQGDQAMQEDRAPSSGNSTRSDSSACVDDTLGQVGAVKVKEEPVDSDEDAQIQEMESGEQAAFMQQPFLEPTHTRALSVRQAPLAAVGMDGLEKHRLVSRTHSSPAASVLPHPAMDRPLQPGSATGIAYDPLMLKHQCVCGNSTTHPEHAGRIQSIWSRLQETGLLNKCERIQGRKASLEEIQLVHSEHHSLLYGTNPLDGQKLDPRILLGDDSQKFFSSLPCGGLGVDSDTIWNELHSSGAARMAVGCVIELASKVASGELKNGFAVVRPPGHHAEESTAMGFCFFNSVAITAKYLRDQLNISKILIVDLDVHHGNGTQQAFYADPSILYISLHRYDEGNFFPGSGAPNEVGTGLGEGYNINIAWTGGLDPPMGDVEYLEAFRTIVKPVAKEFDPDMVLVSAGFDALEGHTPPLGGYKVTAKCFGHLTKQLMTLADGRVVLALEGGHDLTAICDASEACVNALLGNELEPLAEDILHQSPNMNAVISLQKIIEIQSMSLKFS

Row | pIC50 (Histone deacetylase 1 [1]) | inhibition (Histone deacetylase 1 [2]) | inhibition [3] | inhibition [4] | inhibition [5] | inhibition [6] | inhibition [7] | Papp at 6 h, 100 µM [8] [nm/s] | Compound
1 | 6.50 | Active | inactive | inactive | inactive | inactive | inactive | 134 | COc1cccc(CCCCCCCC(=O)NO)c1
2 | 6.11 | Active | inactive | inactive | inactive | inactive | inactive | 102 | COC(=O)c1c(CCCCCCCC(=O)NO)cccc1OC
